Test system: HeLa
Experiment: Antiproliferative activity against human HeLa cells assessed as inhibition of cell growth incubated for 24 hrs by MTT assay
Type: functional, cell-based
Summary of the method: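 Cells kept in DMEM with 10% FBS and 1% antibiotic-antimycotic at 37 °C and 5% CO2. Seeded at 8 × 10^3 cells per 100 μL and left 24 h, then exposed 24 h to 5, 10, 20, 50 or 100 μM. MTT at 0.5 mg/mL in HBSS was added for 2–4 h at 37 °C in the dark. Formazan was dissolved in DMSO, A570 was read, and IC50 was derived.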

Structure (SMILES): C[C@@H](C[C@@H](O)[C@@H](O)C(C)(C)O)[C@@H]1CC[C@]2(C)C3=CC[C@H]4C(C)(C)C(=O)CC[C@]4(C)[C@H]3CC[C@@]12C
- IC50: 51.9 µM
